# Results reported in ChEMBL document CHEMBL3808278, “Design, Synthesis, and Biological Evaluation of Imidazo[1,5-a]quinoline as Highly Potent Ligands of Central Benzodiazepine Receptors” (J Med Chem, 2016).
# Active and inactive are the calls of the source. No cut-off for these calls is given here.
# What was measured:
# [1] = species on record: Bos taurus; assay: Displacement of [3H]-flumazenil from central-type benzodiazepine receptor in bovine cortical membrane at 1000 nM after 90 mins by liquid-phase scintillation beta-counting method; format: cell membranes
# Outline: (§1)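 Competition binding against radiolabelled antagonist [3H]flumazenil in cortical membranes (bovine; human where listed); Ki reported as mean ± SEM of three independent determinations.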
# [2] = Displacement of [3H]-flumazenil from central-type benzodiazepine receptor in bovine cortical membrane after 90 mins by liquid-phase scintillation beta-counting method; format: cell membranes, Bos taurus; outline: as §1
# [3] = species on record: Mus musculus; assay: Myorelaxant effect in mouse assessed as effect on motor coordination after 30 mins by rotarad test; format: organism-based; conditions: in vivo, 0.5 h
# Outline: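 Rota-rod test of motor coordination in mice, with compounds given per os 30 min before testing. Values are mean ± SEM of at least 10 mice.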
# [4] = system: Mus musculus; assay: Neurotoxicity in mouse assessed as effect on neurological and muscular abilities at 10 mg/kg, po after 30 mins by Hole-Board test; format: toxicity, organism-based; conditions: in vivo, 0.5 h
# Outline: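 Hole-board test 30 min after oral dosing at 10 mg kg-1 counted movements (motor activity) and head inspections (exploratory activity). Values are mean ± SEM of at least 10 mice, compared with vehicle controls.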
# [5] = species on record: Rattus norvegicus; assay: Inverse agonist activity at central-type benzodiazepine receptor in Sprague-Dawley rat cerebrocortical synaptoneurosomes assessed as decrease in 36Cl- flow after 10 secs by liquid-phase scintillation beta-counting method
# [6] = system: Mus musculus; assay: Antiamnestic activity in mouse assessed as prevention of scopalamine-induced amnesia at 10 mg/kg, po administered 30 mins before test by passive avoidance test; format: functional, organism-based
# Outline: (§2)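 Passive avoidance in mice: compounds were given per os 30 min before the test, and scopolamine 1.5 mg kg-1 i.p. immediately after the punishment. Read-out was time recorded during the retention session. Values are mean ± SEM of at least 10 mice, compared with vehicle-treated animals.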
# [7] = system: Mus musculus; assay: Antiamnestic activity in scopolamine induced mouse amnesia model assessed as time spent in light box at 1 mg/kg, po administered 30 mins before test by passive avoidance test; format: functional, organism-based; outline: as §2
# [8] = system: Mus musculus; assay: Antiamnestic activity in scopalamine-induced mouse amnesia model assessed as time spent in light box at 10 mg/kg, po administered 30 mins before test by passive avoidance test (reference value: 44.8 +/- 8.1 secs); format: functional; outline: as §2
# [9] = system: Mus musculus; assay: Anxiolytic activity in mouse assessed as time spent in light box at 10 mg/kg, po administered 30 mins before test by light-dark box test; format: functional
# Outline: (§3)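 Light-dark box in mice measured time in the light compartment. Compounds were given per os 30 min before testing, and diazepam 1 mg kg-1 subcutaneously as reference. Values are mean ± SEM of at least 10 mice, compared with vehicle-treated animals.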
# [10] = species on record: Bos taurus; assay: Selectivity ratio, ratio of Ki for central-type benzodiazepine receptor in bovine cortical membrane to Ki for central-type benzodiazepine receptor in bovine cortical membrane in presence of 50 uM of GABA; format: cell membranes
# [11] = system: Mus musculus; assay: Anxiolytic activity in mouse assessed as increase in time spent in light box at 1 mg/kg, po administered 30 mins before test by light-dark box test; format: functional, organism-based; outline: as §3
# [12] = system: Mus musculus; assay: Anxiolytic activity against mouse assessed as increase in time spent in light box at 10 mg/kg, po administered 30 mins before test by light-dark box test; format: functional, organism-based; outline: as §3
# [13] = system: Mus musculus; assay: Anxiolytic activity in mouse assessed as time spent in light box at 30 mg/kg, po administered 30 mins before test by light-dark box test; format: functional; outline: as §3
# [14] = system: Mus musculus; assay: Antiamnestic activity in scopolamine induced mouse amnesia model assessed as time of retention session in light box at 30 mg/kg, po administered 30 mins before test by passive avoidance test (reference value: 44.8 +/- 8.1 secs); format: functional; outline: as §2
# [15] = species on record: Rattus norvegicus; assay: Antagonist activity at central-type benzodiazepine receptor in Sprague-Dawley rat cerebrocortical synaptoneurosomes assessed as decrease in 36Cl- flow after 10 secs by liquid-phase scintillation beta-counting method
# [16] = species on record: Rattus norvegicus; assay: Partial agonist activity at central-type benzodiazepine receptor in Sprague-Dawley rat cerebrocortical synaptoneurosomes assessed as increase in 36Cl- influx after 10 secs by liquid-phase scintillation beta-counting method
# [17] = system: Brain; assay: Neuroprotective activity against oxygen-glucose deprivation and reoxygenation-induced injury in Sprague-Dawley rat brain cortical slices assessed as maximum recovery in LDH release at 50 uM treated during 90 mins of reperfusion phase measured after 90 mins by spetrophotometric method; format: functional
# Outline: (§4)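 Rat brain cortical slices in ACSF underwent 30 min oxygen/glucose deprivation, then 90 min reoxygenated ACSF (reperfusion). Controls were kept 120 min in ACSF. Compounds (0.1–100 µM) were added only during reperfusion, and LDH release was measured. Data are means ± SEM of at least 4 experiments, analysed by ANOVA with Dunnett post test. The effective concentration is that giving the largest reduction, and recovery is the % reversion at that concentration.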
# [18] = system: Mus musculus; assay: Anxiolytic activity in mouse assessed as time spent in light box at 3 mg/kg, po administered 30 mins before test by light-dark box test; format: functional; outline: as §3
# [19] = system: Mus musculus; assay: Anxiolytic activity in mouse assessed as increase in time spent in light box at 1 mg/kg, sc administered 30 mins before test by light-dark box test; format: functional, organism-based
# Outline: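 Mice, light-dark box test for anxiolytic effect; agent given subcutaneously (1 mg kg-1) 30 min before testing; time in light box recorded; mean ± SEM of at least 10 mice; significance vs vehicle-treated mice.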
# [20] = system: Brain; assay: Neuroprotective activity against oxygen-glucose deprivation and reoxygenation-induced injury in Sprague-Dawley rat brain cortical slices assessed as maximum recovery in LDH release at 5 uM treated during 90 mins of reperfusion phase measured after 90 mins by spetrophotometric method; format: functional; outline: as §4
# [21] = system: Mus musculus; assay: Antiamnestic activity in scopolamine induced mouse amnesia model assessed as time spent in light box at 3 mg/kg, po administered 30 mins before test by passive avoidance test (reference value: 44.8 +/- 8.1 secs); format: functional; outline: as §2
# [22] = system: Mus musculus; assay: Anxiolytic activity in po dosed mouse assessed as increase in time spent in light box administered 30 mins before test by light-dark box test; format: functional, organism-based; outline: as §3
Structure (SMILES),Ki [2],Activity [3],Activity [4],Activity [5],Activity [6],Time [9],Ratio Ki [10],Activity [12],Time [18],also measured
Cc1c(-c2ccccc2)c2ccccc2n2cnc(C(=O)N(C)Cc3ccccc3)c12,> 1000 nM,–,–,–,–,–,–,–,–,inhibition [1]: 19%
CCCN(CCC)C(=O)c1cc2c(C(=O)OCC)ncn2c2ccc(F)cc12,0.44 nM,Non-toxic,Non-toxic,Active,Active,181.4 s,0.8,–,–,Activity [7]: Active; Time [8]: 99.6 s
Cc1c(C(=O)N(C)Cc2ccccc2)c2ccccc2n2cnc(C(=O)OC(C)(C)C)c12,2.6 nM,Non-toxic,Non-toxic,–,inactive,–,1,inactive,–,Activity [11]: inactive; Time [13]: <=139.2 s; Time [14]: <=77.9 s; Antagonist activity [15]: Active
CCCN(CCC)C(=O)c1c(C)c2c(C(=O)OCC)ncn2c2ccccc12,1.5 nM,Non-toxic,Non-toxic,–,Active,–,1.3,Active,153.4 s,Activity [16]: Active; Activity [17]: 44%
CN1C(=O)CN=C(c2ccccc2)c2cc(Cl)ccc21 [DIAZEPAM],–,–,–,–,–,–,–,–,–,Activity [19]: Active; Activity [20]: 55.9%
CCCCN(C)C(=O)c1cc2c(C(=O)OC(C)(C)C)ncn2c2ccccc12,1.8 nM,Non-toxic,Non-toxic,Active,Active,167.2 s,0.62,–,144.8 s,Time [21]: 73.5 s; Activity [22]: Dose-dependent effect
